Measured values published in ChEMBL document CHEMBL3244385, “Antitumor anthracycline antibiotics. Structure-activity and structure-cardiotoxicity relationships of rubidazone analogues” (J Med Chem, 1978).

Tests used:
[1] = test system: P388; assay: In vivo antitumor activity against mouse P388 cells allografted in BDF/CDF mouse assessed as host survival time at 2 mg/kg, ip administered on days 1 to 9 relative to control; format: functional; conditions: route intraperitoneal
In short: (§1)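 P-388 lymphocytic leukemia, 10⁶ cells injected ip into BDF or CDF mice on day 0; drug given ip daily on days 1-9 at the stated dose. Read-out T/C: average survival time of treated mice as percent of untreated controls. Assays run by NCI Drug Research and Development Program.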

[2] = test system: Calf thymus DNA; assay: Binding affinity to calf thymus DNA assessed as change in melting temperature at 5 uM by spectrophotometer analysis; format: nucleic-acid assay; conditions: Bos taurus
In short: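 Drug dissolved in Me2SO, diluted with buffer, then mixed with calf thymus DNA. Final mix: 0.01 M phosphate pH 7, 5×10^-5 M DNA, 5×10^-6 M drug, 10^-5 M EDTA, 5% Me2SO. Absorbance at 259 nm recorded every 30 s while heating at 18 °C/h. Tm is the midpoint of the corrected curve; the shift is taken against DNA alone.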

[3] = test system: P388; assay: In vivo antitumor activity against mouse P388 cells allografted in BDF/CDF mouse assessed as host survival time at 0.25 mg/kg, ip administered on days 1 to 9 relative to control; format: functional; conditions: route intraperitoneal; in short: as §1
[4] = test system: P388; assay: In vivo antitumor activity against mouse P388 cells allografted in BDF/CDF mouse assessed as host survival time at 0.5 mg/kg, ip administered on days 1 to 9 relative to control; format: functional; conditions: route intraperitoneal; in short: as §1
[5] = test system: L1210; assay: Inhibition of RNA synthesis in mouse L1210 cells; format: functional; conditions: read-out: ED50 (the source's name)
[6] = Partition coefficient, log P of the compound; format: physicochemical; conditions: octanol/water
[7] = test system: P388; assay: In vivo antitumor activity against mouse P388 cells allografted in BDF/CDF mouse assessed as host survival time at 16 mg/kg, ip administered on days 1 to 9 relative to control; format: functional; conditions: route intraperitoneal; in short: as §1
[8] = test system: L1210; assay: Inhibition of DNA synthesis in mouse L1210 cells; format: functional; conditions: read-out: ED50 (the source's name)
[9] = test system: P388; assay: In vivo antitumor activity against mouse P388 cells allografted in BDF/CDF mouse assessed as host survival time at 8 mg/kg, ip administered on days 1 to 9 relative to control; format: functional; conditions: route intraperitoneal; in short: as §1
[10] = organism: Rattus norvegicus; assay: Cardiotoxicity in rat ECG model relative to adriamycin; conditions: in vivo
[11] = Dissociation constant, pKa of Ar-COOH group of the compound; format: physicochemical
[12] = test system: P388; assay: In vivo antitumor activity against mouse P388 cells allografted in BDF/CDF mouse assessed as host survival time at 4 mg/kg, ip administered on days 1 to 9 relative to control; format: functional; conditions: route intraperitoneal; in short: as §1
[13] = test system: P388; assay: In vivo antitumor activity against mouse P388 cells allografted in BDF/CDF mouse assessed as host survival time at 1 mg/kg, ip administered on days 1 to 9 relative to control; format: functional; conditions: route intraperitoneal; in short: as §1
[14] = organism: Rattus norvegicus; assay: Cardiotoxicity in rat ECG model; conditions: in vivo
[15] = test system: P388; assay: In vivo antitumor activity against mouse P388 cells allografted in BDF/CDF mouse assessed as host survival time at 0.125 mg/kg, ip administered on days 1 to 9 relative to control; format: functional; conditions: route intraperitoneal; in short: as §1

SMILES	T/C [1] [%]	ΔTm [2] [°C]	T/C [3] [%]	T/C [4] [%]	EC50 [5] [nM]	logP [6]	T/C [7] [%]	EC50 [8] [nM]	T/C [9] [%]	Ratio [10]	pKa [11]	T/C [12] [%]	T/C [13] [%]	MCCD [14]	T/C [15] [%]
COc1cccc2c1C(=O)c1c(O)c3c(c(O)c1C2=O)C[C@@](O)(/C(CO)=N/NC(=O)c1ccc(Cl)c(Cl)c1)C[C@@H]3O[C@H]1C[C@H](N)[C@H](O)[C@H](C)O1.Cl	154	5.3	125	143	3600	1.94	72	6600	109	1.4	3.62	202	172	20 mg/kg	116
COc1ccc(C(=O)N/N=C(\C)[C@]2(O)Cc3c(O)c4c(c(O)c3[C@@H](O[C@H]3C[C@H](N)[C@H](O)[C@H](C)O3)C2)C(=O)c2c(OC)cccc2C4=O)cc1.Cl	174	10.9	129	136	1600	1.02	59	3100	183	1.8	4.47	211	158	24 mg/kg	119
COc1cccc2c1C(=O)c1c(O)c3c(c(O)c1C2=O)C[C@@](O)(/C(C)=N/NC(=O)c1ccc(-c2ccccc2)cc1)C[C@@H]3O[C@H]1C[C@H](N)[C@H](O)[C@H](C)O1.Cl	163	10.3	134	138	1000	3	63	1900	98	2.8	3.97	190	157	40 mg/kg	107
CCc1ccc(C(=O)N/N=C(\C)[C@]2(O)Cc3c(O)c4c(c(O)c3[C@@H](O[C@H]3C[C@H](N)[C@H](O)[C@H](C)O3)C2)C(=O)c2c(OC)cccc2C4=O)cc1.Cl	175	10.5	139	148	1100	2.06	68	2600	93	1.5	4.35	175	154	20 mg/kg	111
CCCCOc1ccc(C(=O)N/N=C(\C)[C@]2(O)Cc3c(O)c4c(c(O)c3[C@@H](O[C@H]3C[C@H](N)[C@H](O)[C@H](C)O3)C2)C(=O)c2c(OC)cccc2C4=O)cc1.Cl	179	10.2	143	151	1400	2.65	54	3200	72	>= 3.4	4.23	127	152	>= 48 mg kg-1	115
COc1cccc2c1C(=O)c1c(O)c3c(c(O)c1C2=O)C[C@@](O)(C(=O)CO)C[C@@H]3O[C@H]1C[C@H](N)[C@H](O)[C@H](C)O1.Cl [DOXORUBICIN HYDROCHLORIDE]	149	13.4	170	187	670	0.3	–	1500	–	1	–	77	193	11 mg/kg	–
COc1cccc2c1C(=O)c1c(O)c3c(c(O)c1C2=O)C[C@@](O)(/C(C)=N/NC(=O)c1ccc(O)cc1)C[C@@H]3O[C@H]1C[C@H](N)[C@H](O)[C@H](C)O1.Cl	160	11.5	111	157	1900	0.37	111	3600	181	1.5	4.52	161	145	20 mg/kg	115
COc1cccc2c1C(=O)c1c(O)c3c(c(O)c1C2=O)C[C@@](O)(C(C)=O)C[C@@H]3O[C@H]1C[C@H](N)[C@H](O)[C@H](C)O1 [DAUNORUBICIN]	112	–	152	167	230	0.82	–	480	–	1.3	–	83	162	14 mg/kg	–
COc1cccc2c1C(=O)c1c(O)c3c(c(O)c1C2=O)C[C@@](O)(/C(C)=N/NC(=O)c1ccc(Cl)c(Cl)c1)C[C@@H]3O[C@H]1C[C@H](N)[C@H](O)[C@H](C)O1.Cl	175	11	137	157	1700	2.46	54	2100	81	2.8	3.62	163	166	40 mg/kg	117
